# Screens: PubChem BioAssay, Broad Institute
# This is a sample that favours compounds with a hit; in the whole collection about 1.5% have one here.
# Wnt bcat act: Wnt/beta-catenin pathway activation; activation, % at 9.35 µM; 300,000 compounds, 1.2% hits; Wnt/beta-catenin reporter cell assay, activator, plate reader; in the data active = activation above about 30%, passing the limit was not always enough; inconclusive = no clear call, values can overlap the other calls;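 note: 0% = neutral control wells and 100% = positive control wells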
# Cneo AK release: causes C. neoformans cell lysis. AID 651654. 360,000 compounds, 0.2% hits. lysis activity, % at 15 µM. adenylate kinase release luminescence, 4 h; normalised: neutral wells 0, clomiphene wells 100;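 active = mean lysis activity across replicates of at least 80%, whatever share of replicates individually reach that level; inactive = mean lysis activity below 80%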
#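 read-out = cell lysis signal | test system = log-phase Cryptococcus neoformans yeast cells | input = cells at 5 × 10^6 per mL | medium = fresh YPD growth medium | signal = luminescent adenylate kinase detection reagent | timing = 4 h at 37 °C static, read 1 h later | dosing = single dose | controls = Clomiphene as positive lysis control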
# MITF TRPM1 HTS: activators of MITF-driven TRPM1 promoter activity in SK-MEL-5 cells | SK-MEL-5 TRPM1-promoter luciferase, 24 h; % of positive control, neutral wells = 0 | activation, % at 12.5 µM | 300,000 compounds, 0.75% hits;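 active = mean activation of at least 80% with every replicate also reaching 80%; inconclusive = mean reaches 80% but some replicate falls short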;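 note: 0% = neutral control wells and 100% = parthenolide positive control wells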
# PGC1a acetyl inh: modulators of PGC1a acetylation. U2OS PGC1a acetylation, AlphaScreen anti-acetyl-lysine; with virally co-expressed GCN5 acetyltransferase. inhibition, % at 15.6 µM. 350,000 compounds, 0.17% hits. AID 651687;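 active = every replicate shows inhibition of at least 40%; inconclusive = mean inhibition at least 40% but some replicate below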;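 note: 0% = neutral control wells and 100% = positive control wells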
# * marks the source's active call; other numbers are inactive results; ? = inconclusive; nt = no result given.
SMILES,Wnt bcat act,Cneo AK release,MITF TRPM1 HTS,PGC1a acetyl inh
N#C/C(=C/c1cccs1)c1ccccn1,44*,nt,?,nt
O=C(Nc1nc(-c2ccccn2)cs1)C12CC3CC(CC(O)(C3)C1)C2,40*,nt,41,-16
Cc1ccc(N2CC(C(=O)Nc3ccc4c(c3)OCCO4)CC2=O)cc1 (configuration not stated),30*,1,-1,12
Cc1noc(C)c1NC(=O)Nc1ccc2c(c1)CC(=O)N([C@@H](C)CO)C[C@H](C)[C@H](CN(C)S(=O)(=O)c1cn(C)cn1)O2,nt,-1,nt,4
COc1cccc2sc(N3CCN(C(=O)c4cccs4)CC3)nc12,1,61,-2,nt
Cc1c(C(=O)OC2CCCCC2)[nH]c2c1C(=O)CC(C)(C)C2,-2,1,53,2
O=C(Nc1cc(F)ccc1F)N[C@@H]1CC[C@H](CCn2cc(C3CC3)nn2)O[C@@H]1CO,nt,0,nt,5
Cc1cc(C)cc(NC(=O)c2nnn(Cc3cc(C)ccc3C)c2N)c1,nt,-2,13,-12
CCc1nnc(NC(=O)CSc2ccc(-c3ccc(-n4cccn4)cc3)nn2)s1,28,nt,82*,nt
c1ccc(OCc2nc(-c3cccs3)no2)cc1,nt,-6,108*,-10
CCCC#Cc1cnc2c(c1)C(=O)N([C@@H](C)CO)C[C@H](C)[C@@H](CN(C)C(=O)CN1CCOCC1)O2,nt,10,nt,-2
C[C@H](CO)N1C[C@H](C)[C@H](CN(C)C(=O)Nc2ccc3c(c2)OCO3)Oc2ncc(-c3cccnc3)cc2C1=O,nt,62,nt,-8
Cc1cccc(NC(=O)COc2ccccc2)c1,4,-4,62,5
COc1cc(OC)cc(-c2cc3cc4c(cc3cn2)OCO4)c1,nt,-7,31,nt
Cc1ccc(OCC(=O)Nc2ccc(Cl)cc2)c([N+](=O)[O-])n1,41*,-3,110*,2
c1ccc2nc(SCc3cn4ccccc4n3)cnc2c1,38*,5,57,nt
N#C[C@@H]1[C@H](c2ccc(-c3cccc(F)c3)cc2)[C@@H](CO)N1C(=O)NC1CCCCC1,nt,nt,nt,-26
C/C(=N/NC(=O)c1ccco1)c1ccc(NC(=O)c2ccc(F)cc2)cc1,48*,nt,54,-3
Clc1ccc(-c2nc(C3CCCCC3)no2)cc1,71*,-13,91*,13
COc1cc2sc3ccc(-c4ccc(CN5CCOCC5)cc4)cc3c(=O)c2cc1OC,22,-2,-4,8
C[C@@H]1CCCCO[C@H](CN(C)Cc2ccncc2)[C@@H](C)CN([C@H](C)CO)C(=O)c2cc(NC(=O)CCC(F)(F)F)ccc2O1,nt,-5,nt,-5
COC(=O)C[C@@H]1CC[C@@H]2[C@H](COc3ccc(NS(=O)(=O)c4cccc(F)c4)cc3C(=O)N2C)O1,nt,-19,nt,-5
Cn1cc([N+](=O)[O-])cc1-c1nc2ccccc2n1C,1,2,nt,2
NC(=O)c1ccc(NC(=O)c2ccc3c(c2)OCO3)cc1,-1,0,88*,nt
COc1ccc(S(=O)(=O)Nc2ccc3c(c2)CC(=O)N([C@H](C)CO)C[C@@H](C)[C@H](CN(C)S(C)(=O)=O)O3)cc1,nt,-1,nt,-8
SMILES,Wnt bcat act,Cneo AK release,MITF TRPM1 HTS,PGC1a acetyl inh
C[C@H](CO)N1C[C@H](C)[C@@H](CN(C)S(=O)(=O)c2ccc(F)cc2)Oc2ccc(NS(=O)(=O)c3ccc(F)cc3)cc2CC1=O,nt,-5,nt,-7
O=C1c2ccccc2S(=O)(=O)N1CC1CC(c2ccc(Cl)cc2)=NO1 (configuration not stated),46*,-2,32,nt
CC(=O)N(c1cccc(C)c1)S(=O)(=O)c1ccc(Cl)cc1,-1,-3,2,53*
Cc1ccc(Cl)c(OCC(=O)Nc2ccc3c(c2)OCCO3)c1,nt,-1,131*,-14
COc1ccc(CN(C)C[C@@H]2Oc3ccc(NC(=O)NC(C)C)cc3C(=O)N([C@H](C)CO)C[C@H]2C)cc1,nt,0,nt,2
O=C(CN(CCc1ccccc1)S(=O)(=O)c1ccc(Cl)cc1)N/N=C/c1ccc2c(c1)OCO2,34*,3,-4,8
C[C@H]1CN([C@@H](C)CO)C(=O)Cc2cc(NC(=O)c3ccncc3)ccc2O[C@H]1CN(C)C(=O)Nc1ccc2c(c1)OCO2,nt,-3,nt,1
Nc1nc(-c2ccccc2)cs1,nt,0,38,0
O=C(CSc1nnc(-c2ccc(O)cc2)o1)Nc1ccccc1,34*,-1,45,nt
C/C=C/c1ccc([C@H]2[C@H](CO)N(C(=O)c3cnccn3)C23CN(C(=O)CC)C3)cc1,nt,nt,nt,4
CCN(C(=O)COC(=O)CCS(=O)(=O)c1ccccc1)c1c(N)n(Cc2ccccc2)c(=O)[nH]c1=O,39*,-2,nt,0
O=C(Nc1nccs1)c1ccc(CSc2ccccc2)o1,38*,-28,?,nt
N#CCC(=O)N/N=C/c1cccc(Oc2ccccc2)c1,-3,nt,2,-8
Cc1ccc2nc(-c3ccc(NS(=O)(=O)c4ccc(F)cc4)cc3)sc2c1,44*,-5,40,-2
O=C(COc1cc(Cl)c(Cl)cc1Cl)Nc1cccc(O)c1,45*,nt,139*,nt
O=C(OCC(=O)c1ccc[nH]1)C1=COCCO1,-1,1,5,-8
Nc1ccccc1Oc1ncc(C(F)(F)F)cc1Cl,0,0,-1,46*
COc1ccc(-c2noc(-c3ccoc3C)n2)cc1OC,12,nt,89*,nt
C[C@H]1CN([C@@H](C)CO)C(=O)c2ccccc2-c2ccccc2CO[C@H]1CN(C)C(=O)c1cc(Cl)cc(Cl)c1,nt,nt,nt,-19
Cc1ccc(N2C(=O)SC(N(CC(=O)O)c3cccc(C)c3)C2=O)cc1 (configuration not stated),41*,-1,5,-5
CCc1nnc(NC(=O)CSc2ccc(-c3nc4ccccc4[nH]3)cn2)s1,nt,10,87*,5
C[C@H](CO)N1C[C@H](C)[C@H](CN(C)S(C)(=O)=O)OCCCC[C@H](C)Oc2ccc(NC(=O)c3ccccc3)cc2C1=O,nt,1,nt,11
COc1ccc(-c2ccc3sc4ccccc4c(=O)c3c2)cn1,39*,-1,50,nt
O=C(O)c1ccc(-c2noc(-c3cccc(Cl)c3)n2)cc1,17,2,87*,-1
Oc1cccc(N2Cc3ccccc3C2)c1,nt,-2,13,4
SMILES,Wnt bcat act,Cneo AK release,MITF TRPM1 HTS,PGC1a acetyl inh
O=C(N/N=C\c1cccc(Cl)c1)c1n[nH]c2c1CCCC2,?,nt,100*,nt
COc1ccc(S(=O)(=O)N(C)C[C@H]2OCCCC[C@H](C)Oc3ccc(NC(=O)Nc4ccc5c(c4)OCO5)cc3C(=O)N([C@H](C)CO)C[C@H]2C)cc1,nt,0,nt,7
CC(C)c1ccc(CN(C)C(=O)c2ccc(S(=O)(=O)NCc3ccco3)cc2)cc1,34*,-1,nt,4
COc1ccc(-c2coc3cc(OC4OC(CO)C(O)C(O)C4O)cc(O)c3c2=O)cc1 (configuration not stated),56*,-1,?,5
O=C(/C=C/c1ccc(F)cc1)NCCC1=CCCCC1,65*,3,nt,-3
CCC(=O)N1CC2(C1)[C@@H](c1ccc(-c3cccc(OC)c3)cc1)[C@@H](CO)N2C(C)=O,nt,nt,nt,7
CCCOc1ccc(-c2csc(N)n2)cc1[N+](=O)[O-],-2,nt,99*,nt
CCOC(=O)c1nn(-c2ccc3ccccc3c2)cc1O,?,-2,133*,nt
